High-throughput results deposited in PubChem by several laboratories.
Beta apoptosis: blocks beta cell apoptosis; INS-1E cytokine-induced death, ATP luminescence, 48 h; percent of positive-control rescue, neutral wells zero; protection from apoptosis, % (no concentration beside the values); 0.8% of 300,000 active; AID 435005;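 active = Every replicate reaches about 75%, or at least half do and their mean reaches it too, limit read from the data; inconclusive = At least half of replicates reach the limit but their mean does not; inactive = Under half of replicates reach the limit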;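 also: 0% = cytokine-treated negative control wells and 100% = positive control rescue; higher means more ATP so stronger rescue from cytokine killing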
ANO1 block: inhibitors of mouse TMEM16A calcium-activated chloride channel; HEK293 TMEM16A/YFP iodide influx fluorescence, ionomycin; 1.2% of 310,000 active; Q8BHY3; AID 588511; normalized B-score (activity score, 25-100; higher = stronger inhibition) at 10 µM;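 active = ratio plate-corrected score three or more library SD toward inhibition, starting fluorescence score within five deviations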;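 also: score derived from kinetic fluorescence span divided by baseline fluorescence per well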
MC4R antag cAMP: human MC4R antagonism in cAMP assay; inhibition, % at 6.5 µM; MC4R-expressing cells, MTII-stimulated cAMP, LANCE TR-FRET; P32245; 0.48% of 360,000 active;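 active = inhibition above its plate's cutoff, the mean of tested wells on that plate plus 3 SD, cut at about 29% in these data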;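 also: 0% = Melanotan II alone and 100% = Melanotan II plus saturating MCL0020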
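Test system: U2OS cells stably expressing human melanocortin 4 receptor (MC4R); also added: Melanotan II challenge; compound: 6.5 µM single dose; timing: 30-min compound preincubation, 1-h Melanotan II challenge, 1-h detection, room temperature; signal: Eu-cAMP/anti-cAMP TR-FRET, emission 671 nm; repeats: one well per compound, no replicates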
ANO1 activ: mouse TMEM16A channel activation, primary screen | Q8BHY3 | B-score at 10 µM | HEK293 TMEM16A/YFP-H148Q/I152L, iodide quench fluorescence; stronger effect = lower value | AID 623877 | 0.3% of 340,000 active;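 active = fluorescence-ratio B-score plate-corrected deviation score at least 3 library SD below zero, with starting fluorescence score within 5 deviations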;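 also: channel opened by trigger with iodide after compound preincubation; score built on the fluorescence ratio of max minus min over baseline; more negative score means more quench and so TMEM16A activation or potentiation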
CSC inhib: blocks cancer stem cells; 1.1% of 300,000 active; cancer stem cell-like cells viability, luminescence; AID 2717; inhibition, % at 7.5 µM; in the data active = inhibition above about 75%; inconclusive = no clear call, values can overlap the other calls; tested in HMLE shEcad cells
MC4R ag barr: agonists of human melanocortin 4 receptor (MC4R) beta-arrestin; P32245; U2OS MC4R beta-arrestin complementation, luminescence; percent of melanotan II response, DMSO zero; activation, % at 8.9 µM; 0.98% of 360,000 active; AID 540308;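 active = activation above a per-plate cutoff, the mean activation of sample wells on that plate plus 3 SD, cut at about 8% in these data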
* = called active by the depositor; i = inactive; ? = inconclusive; nt = not tested or not shown. This is a sample that favours compounds with a hit; in the whole collection about 3.8% have one here.

SMILES	Beta apoptosis	ANO1 block	MC4R antag cAMP	ANO1 activ	CSC inhib	MC4R ag barr
CCCC(=O)NC(c1ccccc1Cl)c1c(O)ccc2ccccc12 (stereo unspecified)	2	i	7	i	9	-1
O=c1cc(-c2ccccc2Cl)oc2c(NS(=O)(=O)c3cc(Cl)cc(Cl)c3O)ccc(O)c12	45	100*	6	i	102*	-2
COc1ccc(C)cc1Nc1n[n+](-c2ccccc2)c(-c2c(Cl)cccc2Cl)s1	99*	100*	nt	nt	74	nt
FC(F)(F)c1ccc(-c2noc(CN3CCCN(C4CCCCC4)CC3)n2)cc1	-4	i	7	i	106*	0
Cc1ccc(/C=N/NS(=O)(=O)c2ccc([N+](=O)[O-])cc2)o1	-5	i	0	i	-16	0
COc1ccc(-c2noc(CCC(=O)NCc3cccnc3)n2)cc1	-8	i	9	i	-13	1
CC1=NN(c2ccc(Cl)cc2)C(=O)C1	nt	i	12	i	13	-4
FC(F)C(F)(F)C(F)(F)C(F)(F)c1cc(-c2ccccc2)n[nH]1	1	100*	7	i	43	3
COC(=O)[C@H](CC(C)C)NS(=O)(=O)N(Cc1ccccc1)[C@@H](CC(C)C)C(=O)OC	-16	nt	10	i	4	3
O=C(CSc1nc(=O)[nH]c2c1CCCC2)Nc1cc(C(F)(F)F)cc(C(F)(F)F)c1	nt	i	1	i	-6	-3
CCC1Oc2ccc(C)cc2N(CC(=O)N(Cc2cccnc2)Cc2cccc(F)c2)C1=O (stereo unspecified)	2	100*	17	i	3	2
CCCCN(C(C)=O)c1ccc(S(=O)(=O)NC2=NCCCCC2)cc1NC(C)=O	-9	nt	3	i	-19	2
COc1ccc(-c2cc(C(=O)N3CCc4ccccc4C3)no2)cc1OC	0	i	9	-6.4*	-11	-2
Cc1ccccc1Cn1ccc(=NCc2ccccc2)cc1	103*	i	nt	nt	0	nt
O=C(NCC1CCCO1)C1CCCN(Cc2cnn(-c3ccccc3)c2-n2cccc2)C1 (stereo unspecified)	4	i	8	-25*	-15	-1
COc1ccc(-c2noc(-c3ccccc3-c3ccccc3)n2)cc1OC	5	i	12	i	80*	1
COc1ccc2[nH]c3c(NCc4ccco4)ncnc3c2c1	0	i	nt	nt	12	nt
Cc1cccc2sc(NNC(=O)c3cc(-c4cccs4)nc4ccccc34)nc12	nt	i	9	i	103*	-2
Cc1cccc(C(=O)N[C@H](C(=O)Nc2ncc(C)s2)C(C)C)c1	76*	i	10	i	79*	-1
Cc1ccc(-c2c[n+](Cc3ccc(Cl)c(Cl)c3)c3n2CCC3)cc1	89*	i	-4	i	33	-1
CC(C)(C)NC(=O)NC(=O)COC(=O)c1ccc(OC(F)(F)F)cc1	-3	i	1	i	6	8.4*
Cc1cc(C)c(C#N)c(SCc2ccccc2F)n1	1	25*	-7	i	-11	0
CC[C@@H]1C=C(C(=O)O)[C@H](c2ccc(Cl)c(Cl)c2)N1S(=O)(=O)c1ccc(C)cc1	-12	nt	11	nt	nt	-2
CC1CC(C)(C)N(C(=O)CN2CCN(C)CC2)c2ccccc21 (stereo unspecified)	nt	i	6	i	-3	1
CCSc1ccc(NC(=O)c2cccnc2)cc1	104*	i	5	i	-5	-2
SMILES	Beta apoptosis	ANO1 block	MC4R antag cAMP	ANO1 activ	CSC inhib	MC4R ag barr
CCc1nc2c(OCc3ccc(Cl)cc3Cl)cccn2c1N(C)C(=O)C1CC1	nt	nt	-2	nt	nt	-2
CN(C)C(CNC(=O)c1ccccc1OCc1ccc(Cl)cc1)c1ccco1 (stereo unspecified)	2	i	6	i	8	-3
CN1/C(=C\C=Nc2ccc3ccccc3c2)C(C)(C)c2ccccc21	4	i	-3	i	4	0
Cc1ccc(NC2=CC(=O)C(=O)c3ccccc32)c(C)c1	101*	nt	-11	i	nt	-4
Cc1c(C(=O)N2CCN(CC(=O)Nc3ccccc3Cl)CC2)oc2ccc(Br)cc12	2	nt	-4	i	nt	1
CCCc1c(C(=O)NNc2cccc(Cl)c2)cnn1-c1ccccc1	-5	i	-4	i	80*	3
COc1cc(/C=N/NC(=O)CCn2nnc3ccccc32)ccc1O	3	i	-5	i	-15	0
CCc1nc(SCC(=O)NCCc2ccccc2)c2oc3ccccc3c2n1	1	i	3	i	-12	0
CC(C)CNC(=O)COC(=O)c1c2c(nc3ccccc13)/C(=C/c1cccs1)CC2	78*	i	17	i	52	9.5*
O=C1N[C@H](C(=O)O)CS1	nt	i	nt	nt	3	nt
COc1cc(C(=O)OCC(=O)NCCC2=CCCCC2)cc(OC)c1OC	nt	nt	-3	i	nt	-4
Cc1ccc(NS(=O)(=O)c2ccc(NC(=O)CN(c3cc([N+](=O)[O-])ccc3C)S(C)(=O)=O)cc2)c(C)c1	106*	i	0	i	-5	-2
Cc1cc(C)c(S(=O)(=O)c2ccc(Cl)cc2)c(Cl)n1	2	i	9	i	-12	1
O=C1CC(c2ccncc2)c2cc3c(cc2N1)OCCO3 (stereo unspecified)	-3	i	11	i	-9	0
CC1(C)[C@@H](O)CC[C@]2(C)C3C(O)C=C4[C@H]5C[C@@](C)(CO)CC[C@]5(C)CC[C@]4(C)[C@]3(C)CC[C@@H]12 (stereo partly specified)	-1	i	14	i	126*	1
NC(c1csc(Nc2ccc(C(F)(F)F)cn2)n1)C1CCCCC1 (stereo unspecified)	nt	nt	3	nt	nt	8.9*
N/C(=N\OS(=O)(=O)c1ccc2ccccc2c1)c1ccccn1	nt	nt	-2	-26*	nt	1
CC(C)NC(=O)c1ccc(-c2ccc(F)c(F)c2)c2ccoc12	nt	nt	8	nt	nt	1
COc1ccccc1NC(=O)Nc1nc(C(N)CC(C)C)cs1 (stereo unspecified)	nt	nt	2	nt	nt	0
CC(=O)Nc1ccc(NC(=O)CN(c2cccc([N+](=O)[O-])c2)S(C)(=O)=O)cc1	108*	i	10	i	-17	-2
